Here are results for eight compounds from ChEMBL document CHEMBL2390911, “Synthesis and structure-activity relationships of 2-amino-3-carboxy-4-phenylthiophenes as novel atypical protein kinase C inhibitors” (Bioorg Med Chem Lett, 2013).

In assay [1] the target is T1, Protein kinase C zeta type (Homo sapiens, UniProt Q05513).
T1 sequence (Q05513 whole entry): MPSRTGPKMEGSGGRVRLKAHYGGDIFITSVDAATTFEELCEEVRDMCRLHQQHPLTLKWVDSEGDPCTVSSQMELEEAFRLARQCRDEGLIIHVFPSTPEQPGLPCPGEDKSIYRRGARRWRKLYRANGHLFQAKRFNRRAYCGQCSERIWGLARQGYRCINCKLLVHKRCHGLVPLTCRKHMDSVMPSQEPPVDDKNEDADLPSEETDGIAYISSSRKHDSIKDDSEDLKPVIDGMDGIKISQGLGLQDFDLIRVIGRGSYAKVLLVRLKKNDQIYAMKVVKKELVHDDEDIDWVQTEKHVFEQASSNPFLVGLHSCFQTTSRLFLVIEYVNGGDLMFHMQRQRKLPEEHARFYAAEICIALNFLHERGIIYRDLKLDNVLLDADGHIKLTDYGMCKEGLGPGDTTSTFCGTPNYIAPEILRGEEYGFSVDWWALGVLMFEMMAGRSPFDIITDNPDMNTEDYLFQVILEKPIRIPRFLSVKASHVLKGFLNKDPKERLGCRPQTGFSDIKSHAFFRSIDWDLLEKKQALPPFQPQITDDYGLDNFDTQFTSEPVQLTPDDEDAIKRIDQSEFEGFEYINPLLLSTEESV
Kind of assay: Inhibition of atypical PKCzeta (unknown origin) using CREBtide as substrate incubated for 1 hr measured every 2.5 mins by ADP Quest assay.

The target in assay [2] is T1, Protein kinase C zeta type. In words: Inhibition of atypical PKCzeta in HEK293 cells assessed as TNF-induced NFkappaB activation incubated for 3 hrs prior to TNF induction measured after 5 hrs by bright-glo luciferase reporter gene assay. The format is cell-based. (In general: In a reporter assay the amount or activity of a reporter protein is the signal.)
Assay [3] has as its target Voltage-gated inwardly rectifying potassium channel KCNH2 (Homo sapiens, UniProt Q12809). In words: Inhibition of human ERG.
Assay [4] has as its target T2, Protein kinase C iota type (Homo sapiens, UniProt P41743).
T2 sequence (P41743 whole entry): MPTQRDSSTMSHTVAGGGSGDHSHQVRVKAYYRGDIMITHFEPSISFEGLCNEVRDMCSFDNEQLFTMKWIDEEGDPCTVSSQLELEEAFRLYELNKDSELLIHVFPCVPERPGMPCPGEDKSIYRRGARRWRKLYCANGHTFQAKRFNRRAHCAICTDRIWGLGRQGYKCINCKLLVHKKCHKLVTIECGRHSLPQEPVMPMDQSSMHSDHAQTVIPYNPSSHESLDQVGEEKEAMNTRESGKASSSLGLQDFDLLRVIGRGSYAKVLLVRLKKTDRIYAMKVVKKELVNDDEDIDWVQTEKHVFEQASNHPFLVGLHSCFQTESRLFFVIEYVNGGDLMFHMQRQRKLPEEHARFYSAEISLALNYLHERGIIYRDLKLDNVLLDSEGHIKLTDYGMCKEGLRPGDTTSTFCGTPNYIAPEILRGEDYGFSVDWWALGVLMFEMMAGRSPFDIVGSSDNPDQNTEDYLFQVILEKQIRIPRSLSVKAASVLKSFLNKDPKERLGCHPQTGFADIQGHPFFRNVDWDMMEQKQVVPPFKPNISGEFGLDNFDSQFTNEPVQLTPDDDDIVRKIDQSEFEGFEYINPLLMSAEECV
Kind of assay: Inhibition of atypical PKCiota (unknown origin) using CREBtide as substrate incubated for 1 hr measured every 2.5 mins by ADP Quest assay.

Assay [5] can be described thus: Inhibition of atypical PKCzeta in bovine retinal endothelial cells assessed as TNFalpha/VEGF-induced endothelial permeability preincubated for 30 mins followed by TNFalpha induction for 1 hr and VEGF induction for 30 mins measured every 30 mins for 4 hrs by Transwell assay. It is filed as cell-based. Particulars: Bos taurus, Endothelial cell. A digest of the protocol: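 Retinal endothelial monolayers were given a 5-point compound dose-response, then VEGF/TNF was added for 1.5 h. Flux of 70kDa RITC-dextran across the monolayer was the read-out. Data are the mean of at least n≥8, repeated in independent experiments. EC50 was derived from a variable-slope dose-response fit.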

Sequence of Voltage-gated inwardly rectifying potassium channel KCNH2 (Q12809 whole entry): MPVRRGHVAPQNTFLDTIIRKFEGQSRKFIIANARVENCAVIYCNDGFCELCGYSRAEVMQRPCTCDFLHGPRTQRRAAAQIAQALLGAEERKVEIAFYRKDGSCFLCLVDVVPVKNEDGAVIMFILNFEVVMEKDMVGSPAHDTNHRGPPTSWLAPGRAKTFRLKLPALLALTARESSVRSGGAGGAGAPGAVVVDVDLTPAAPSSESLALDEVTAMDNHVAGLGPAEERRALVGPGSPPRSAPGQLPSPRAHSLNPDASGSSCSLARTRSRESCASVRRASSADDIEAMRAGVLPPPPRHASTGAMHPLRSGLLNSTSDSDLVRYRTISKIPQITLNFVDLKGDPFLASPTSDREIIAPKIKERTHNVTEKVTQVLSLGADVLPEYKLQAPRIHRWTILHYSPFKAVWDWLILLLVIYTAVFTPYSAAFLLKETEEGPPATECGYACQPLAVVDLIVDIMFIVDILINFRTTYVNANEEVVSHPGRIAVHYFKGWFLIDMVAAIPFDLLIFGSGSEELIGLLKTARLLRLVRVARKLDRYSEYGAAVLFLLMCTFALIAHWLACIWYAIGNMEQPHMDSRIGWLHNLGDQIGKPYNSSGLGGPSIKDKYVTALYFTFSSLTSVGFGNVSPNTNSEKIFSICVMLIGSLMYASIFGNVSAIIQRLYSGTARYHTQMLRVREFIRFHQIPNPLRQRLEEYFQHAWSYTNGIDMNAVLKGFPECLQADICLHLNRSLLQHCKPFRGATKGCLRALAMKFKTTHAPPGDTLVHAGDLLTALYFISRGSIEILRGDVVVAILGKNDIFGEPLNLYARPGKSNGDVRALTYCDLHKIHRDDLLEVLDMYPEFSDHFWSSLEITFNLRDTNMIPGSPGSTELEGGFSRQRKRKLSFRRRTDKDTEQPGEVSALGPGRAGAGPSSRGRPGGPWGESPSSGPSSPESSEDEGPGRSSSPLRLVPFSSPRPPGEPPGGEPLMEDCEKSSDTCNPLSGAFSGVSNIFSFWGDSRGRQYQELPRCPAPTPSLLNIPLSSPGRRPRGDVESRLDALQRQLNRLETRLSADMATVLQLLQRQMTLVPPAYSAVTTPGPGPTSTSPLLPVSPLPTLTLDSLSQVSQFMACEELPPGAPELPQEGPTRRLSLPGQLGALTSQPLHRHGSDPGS

One may read the IC50 as the concentration that gives 50% inhibition. One may read the EC50 as the concentration giving half of the maximal effect. Compound `COc1ccc(-c2csc(N)c2C(=O)OCc2ccccc2)cc1OC` yielded an IC50 in assay [1] of 6 µM. The EC50 in assay [2] was determined as 0.002 µM.

`COc1ccc(-c2csc(N)c2C(=O)OC(C)C)cc1OC` displayed an IC50 in assay [3] of more than 10 µM.

Regarding `CCOC(=O)c1c(-c2ccc(N(C)C)cc2)csc1N`, the IC50 in assay [3] was more than 10 µM; in assay [4] it was 0.9 µM. Besides, the EC50 in assay [5] stood at 0.28 µM.

In turn, `CCOC(=O)c1c(-c2ccc(N)cc2)csc1N` gave a half-inhibitory concentration (IC50) in assay [1] of 2 µM. Moreover, the half-maximal effective concentration (EC50) in assay [5] was 0.27 µM; in assay [2] it was 0.001 µM.

For the compound `CCOC(=O)c1c(-c2ccc(OC)cc2F)csc1N`, in assay [1], the IC50 is 4 µM. In assay [2], the EC50 is 0.01 µM.

For the compound `COc1cccc(COC(=O)c2c(-c3ccc(OC)c(OC)c3)csc2N)c1`, the IC50 in assay [3] is 1 µM; in assay [4], 0.9 µM. Further, the EC50 in assay [5] is more than 0.1 µM; in assay [2], 0.001 µM.

Regarding `CCOC(=O)c1c(-c2ccc3c(c2)OCO3)csc1N`, the IC50 in assay [4] and in assay [1] was 2 µM throughout. Further, the concentration for a half-maximal effect (EC50) is 0.02 µM in assay [5] and 0.002 µM in assay [2].

Turning to `O=C(c1ccc(Nc2nccc(-c3cc4ccccc4s3)n2)cc1)N1CCC(N2CCCC2)CC1`, the results for the half-maximal effective concentration (EC50) in assay [5] and in assay [2] were 0.001 µM and 0.003 µM, respectively.
